Measurements published in ChEMBL document CHEMBL1177871, “Synthesis and antitumor activity of novel 2',3'-diethanethio-2',3',5'-trideoxy-5'-triazolonucleoside analogues” (Eur J Med Chem, 2010).

What was measured:
Format in all cases: functional, cell-based
HeLa = test: Cytotoxicity against human HeLa cells after 72 hrs by MTT assay
Method in brief: (§1)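 Incubation was 72 h at 37 °C in 95% air/5% CO₂. MTT was then added for 4 h and absorbance read at 490 nm. EC₅₀ is the concentration giving 50% growth inhibition versus untreated control; 5-fluorouridine served as reference.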

A549 = test: Cytotoxicity against human A549 cells after 72 hrs by MTT assay; conditions: A549, 72 h; method in brief: as §1
[1] = Cytotoxicity against human LAC cells after 72 hrs by MTT assay; method in brief: as §1
HepG2 = test: Cytotoxicity against human HepG2 cells after 72 hrs by MTT assay; conditions: HepG2, 72 h; method in brief: as §1

SMILES: CCS[C@@H]1[C@H](SCC)[C@@H](Cn2cc(-c3ccccc3C(F)(F)F)nn2)O[C@H]1n1cc(C)c(=O)[nH]c1=O
- EC50 (HeLa): 54.3 µM
- EC50 (A549): 7.23 µM
- EC50 [1]: 50.6 µM
- EC50 (HepG2): 22.1 µM

SMILES: CCOC(=O)c1cn(C[C@H]2O[C@@H](n3cc(C)c(=O)[nH]c3=O)[C@H](SCC)[C@@H]2SCC)nn1
- EC50 (HeLa): ≥ 100 µM
- EC50 (A549): ≥ 100 µM
- EC50 [1]: ≥ 100 µM
- EC50 (HepG2): ≥ 100 µM

SMILES: CCS[C@@H]1[C@H](SCC)[C@@H](Cn2cc(-c3ccc(C)cc3)nn2)O[C@H]1n1cc(C)c(=O)[nH]c1=O
- EC50 (HeLa): 77.5 µM
- EC50 (A549): 12.3 µM
- EC50 [1]: ≥ 100 µM
- EC50 (HepG2): 21.6 µM

SMILES: CCS[C@@H]1[C@H](SCC)[C@@H](Cn2cc(-c3cccc(C)c3)nn2)O[C@H]1n1ccc(=O)[nH]c1=O
- EC50 (HeLa): 18.8 µM
- EC50 (A549): 12.2 µM
- EC50 [1]: 99 µM
- EC50 (HepG2): 18.3 µM

SMILES: CCS[C@@H]1[C@H](SCC)[C@@H](Cn2cc(-c3ccc(OC)cc3)nn2)O[C@H]1n1ccc(=O)[nH]c1=O
- EC50 (HeLa): 27.7 µM
- EC50 (A549): 16.8 µM
- EC50 [1]: 24.3 µM
- EC50 (HepG2): 16.2 µM

SMILES: CCS[C@@H]1[C@H](SCC)[C@@H](Cn2cc(-c3ccc(OC)cc3)nn2)O[C@H]1n1cc(C)c(=O)[nH]c1=O
- EC50 (HeLa): 66 µM
- EC50 (A549): 38.8 µM
- EC50 [1]: 25.9 µM
- EC50 (HepG2): 22.8 µM

SMILES: CCS[C@@H]1[C@H](SCC)[C@@H](Cn2cc(-c3ccc(F)cc3)nn2)O[C@H]1n1cc(C)c(=O)[nH]c1=O
- EC50 (HeLa): 39.5 µM
- EC50 (A549): ≥ 100 µM
- EC50 [1]: ≥ 100 µM
- EC50 (HepG2): 22.7 µM

SMILES: CCS[C@@H]1[C@H](SCC)[C@@H](Cn2cc(-c3ccccc3)nn2)O[C@H]1n1cc(C)c(=O)[nH]c1=O
- EC50 (HeLa): 1.89 µM
- EC50 (A549): 31.7 µM
- EC50 (HepG2): 65 µM

SMILES: CCS[C@@H]1[C@H](SCC)[C@@H](Cn2cc(-c3ccccc3)nn2)O[C@H]1n1ccc(N)nc1=O
- EC50 (HeLa): 33.5 µM
- EC50 (A549): 64 µM
- EC50 (HepG2): 57.1 µM

SMILES: CCS[C@@H]1[C@H](SCC)[C@@H](Cn2cc(-c3cccs3)nn2)O[C@H]1n1cc(C)c(=O)[nH]c1=O
- EC50 (HeLa): 54.9 µM
- EC50 (A549): 37.3 µM
- EC50 [1]: ≥ 100 µM
- EC50 (HepG2): ≥ 100 µM

SMILES: CCS[C@@H]1[C@H](SCC)[C@@H](Cn2cc(-c3ccccc3C(F)(F)F)nn2)O[C@H]1n1ccc(=O)[nH]c1=O
- EC50 (HeLa): 32.8 µM
- EC50 (A549): 19.4 µM
- EC50 [1]: 81.1 µM
- EC50 (HepG2): 30.3 µM

SMILES: CCS[C@@H]1[C@H](SCC)[C@@H](Cn2cc(-c3ccccc3)nn2)O[C@H]1n1ccc(=O)[nH]c1=O
- EC50 (HeLa): 6.59 µM
- EC50 (A549): 3.04 µM
- EC50 (HepG2): 8.38 µM

SMILES: CCS[C@@H]1[C@H](SCC)[C@@H](Cn2cc(-c3ccc(F)cc3)nn2)O[C@H]1n1ccc(=O)[nH]c1=O
- EC50 (HeLa): 37.4 µM
- EC50 (A549): 22.9 µM
- EC50 [1]: 72.4 µM
- EC50 (HepG2): 22.6 µM

SMILES: CCS[C@@H]1[C@H](SCC)[C@@H](Cn2cc(-c3cccs3)nn2)O[C@H]1n1ccc(=O)[nH]c1=O
- EC50 (HeLa): ≥ 100 µM
- EC50 (A549): ≥ 100 µM
- EC50 [1]: 86.5 µM
- EC50 (HepG2): 91.8 µM

SMILES: CCS[C@@H]1[C@H](SCC)[C@@H](Cn2cc(COC(C)=O)nn2)O[C@H]1n1ccc(=O)[nH]c1=O
- EC50 (HeLa): ≥ 100 µM
- EC50 (A549): ≥ 100 µM
- EC50 [1]: ≥ 100 µM
- EC50 (HepG2): ≥ 100 µM

SMILES: CCOC(=O)c1cn(C[C@H]2O[C@@H](n3ccc(=O)[nH]c3=O)[C@H](SCC)[C@@H]2SCC)nn1
- EC50 (HeLa): ≥ 100 µM
- EC50 (A549): ≥ 100 µM
- EC50 [1]: ≥ 100 µM
- EC50 (HepG2): ≥ 100 µM

SMILES: CCS[C@@H]1[C@H](SCC)[C@@H](Cn2cc(-c3ccc(C)cc3)nn2)O[C@H]1n1ccc(=O)[nH]c1=O
- EC50 (HeLa): 46.7 µM
- EC50 (A549): 6.78 µM
- EC50 [1]: ≥ 100 µM
- EC50 (HepG2): 19.9 µM

SMILES: O=c1[nH]cc(F)c(=O)[nH]1 [FLUOROURACIL]
- EC50 (HeLa): 79.8 µM
- EC50 (A549): 100 µM
- EC50 [1]: 43.7 µM
- EC50 (HepG2): 52.4 µM
